According to PMC11244656 (International journal of pharmaceutics, 2021):

Tests used:
[1] = Biodistribution study to mesenteric lymph and MLNs in rats; assay type: in vivo; details: rat, oral 5 mg/kg; for levels in MLNs compared to plasma: tmax-1h and tmax
[2] = rats, lipid-free formulation; cited from earlier work
[3] = Pharmacokinetic study in rats; assay type: in vivo; details: male, Sprague Dawley, rat, plasma
Outline: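 Male Sprague Dawley rats (275–300 g) had jugular vein cannulas placed under isoflurane, recovered 2 nights and were fasted up to 16 h. IV bolus was given in propylene glycol–water–ethanol (70:20:10). Oral gavage used the same vehicle or sesame oil. Plasma was sampled to 24 h and assayed by HPLC-UV (263 nm, internal standard, 5–15000 ng/mL). Non-compartmental analysis; n = 5 IV, 3 or 6 oral.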

[4] = tested on: artificial CM-like emulsion (Intralipid); test: CM association assay with artificial CM-like emulsion; assay type: in vitro ADME; details: 1.75 μM, TG 1 mg/mL, 37°C, 1 hour, n = 22
Outline: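 Intralipid 20% was diluted in PBS to 1 mg/mL triglyceride. A 2 mL volume was spiked from a 1 mg/mL propylene glycol–ethanol (99:1) stock to give 1.75 μM final. It was stirred at 170 rpm, 37°C, for 1 h. The emulsion was then re-isolated by density gradient ultracentrifugation and drug content measured by HPLC-UV.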

[5] = tested on: human plasma-derived CM; test: CM association assay with human plasma-derived CM; assay type: in vitro ADME; details: 1.75 μM, TG 1 mg/mL, 37°C, 1 hour, n = 9
Outline: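 Chylomicrons came from volunteers on no medicines in the prior week, 3–4 h after a high-fat meal. Blood in K2-EDTA was centrifuged (1,160 g, 15°C, 10 min), then the plasma was ultracentrifuged (268,350 g, 15°C, 35 min). The top CM layer was diluted in PBS to 1 mg/mL TG (enzymatic kit) and held at 4°C ≤24 h. It was spiked to 1.75 μM final, stirred 1 h at 37°C and re-isolated.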

Structure (SMILES): CCC[C@@]1(CCc2ccccc2)CC(O)=C([C@H](CC)c2cccc(NS(=O)(=O)c3ccc(C(F)(F)F)cn3)c2)C(=O)O1 [TPV, tipranavir]
- concentration in mesenteric lymph fluid compared to plasma ([1]; LCT-based formulation, tmax-1h (2 h) and tmax (3 h)): three-fold higher
- levels in MLNs compared to plasma ([1]; LCT-based formulation): comparable
- levels in MLNs compared to plasma ([1]; lipid-free formulation): comparable
- oral bioavailability [2]: 30%
- C0 ([3]; iv, 1 mg/kg): 17600 ng/mL
- Vd ([3]; iv, 1 mg/kg): 0.903 ± 0.204 L/kg
- clearance ([3]; iv, 1 mg/kg): 4.55 mL/min/kg
- Tmax ([3]; po, 5 mg/kg): 3 h
- association with artificial CM-like emulsion (Intralipid) [4]: 31.6%
- association with natural human plasma-derived CM [5]: 66.7%
